Structures can show the parent of a compound that is named as a salt. The source made the active and inactive calls. The calls are words filed in the database; no cut-off is given here.
Tests used:
Hs-578T [1] = assay: Antiinvasive activity against triple-negative human Hs578T cells after 17 hrs by light microscopic analysis; format: functional, cell-based
Outline: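 Transwell filter invasion assay; serum-free medium with 0.1% BSA plus drug in the lower chamber, 5 × 10⁴ Hs578T cells plus drug in the upper chamber. Invaded cells on the underside of the filter counted by light microscopy at 400× after 17 h, thirteen fields per filter, each sample in triplicate. Hs578T cultured in DMEM at 37 °C, 5% CO₂.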

MDA-MB-231 [2] = assay: Cytotoxicity against triple-negative human MDA-MB-231 cells assessed as growth inhibition after 24 hrs by MTT assay; format: functional, cell-based; conditions: MDA-MB-231, 24 h
Hs-578T [3] = assay: Cytotoxicity against triple-negative human Hs578T cells assessed as growth inhibition after 24 hrs by MTT assay; format: functional, cell-based
Hs-578T [4] = assay: Antiinvasive activity against triple-negative human Hs578T cells at 5 mM after 17 hrs by light microscopic analysis relative to control; format: functional
[5] = target: Serine/threonine-protein kinase mTOR (Homo sapiens) (UniProt P42345); assay: Inhibition of mTOR phosphorylation in triple-negative human […] cells at 0.2 mM after 24 hrs by immunoblot analysis; format: cell-based
Outline: (§1)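 Hs578T cells exposed to compound for 24 h at 0.05–0.2 mM or 5–20 mM. Lysates were made in Triton X-100 buffer (pH 7.4, NaF, EGTA, DTT, Na3VO4, protease inhibitors) and run on 10% SDS–PAGE. Immunoblots were probed with anti-phospho AMPK or anti-phospho mTOR antibody.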

MDA-MB-231 [6] = assay: Antitumor activity against triple-negative human MDA-MB-231 cells xenografted in BALB/c athymic nude mouse assessed as tumor growth inhibition at 100 mg/kg, po qd measured for 35 days relative to vehicle-treated control; format: functional; conditions: MDA-MB-231, 840 h, read-out: TGI
Outline: (§2)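 MDA-MB-231 cells (5 × 10^6 in 0.1 mL serum-free medium) were injected s.c. into the right lower flank of nude mice. At tumor volumes of 100–130 mm³, mice (n = 6) received oral gavage once daily for 35 days at 25, 50, 100 or 500 mg/kg. Caliper volumes, (length × width²)/2, were taken three times weekly. Inhibition was calculated versus the vehicle group.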

Hs-578T [7] = assay: Antiinvasive activity against triple-negative human Hs578T cells assessed as downregulation of MMP9 level at 0.05 to 0.2 mM after 24 hrs by gelatin zymogram assay; format: functional, cell-based
Outline: (§3)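 Hs578T cells were cultured 24 h in serum-free medium containing compound at 0.05–0.2 mM or 5–20 mM. Gelatinolytic activity of the conditioned medium was resolved by gelatin zymography (MMP-2 72 kDa, MMP-9 92 kDa). Relative band intensities were quantified by densitometry.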

Hs-578T [8] = assay: Ratio of compound activity to metformin activity for inhibition of triple-negative human Hs578T cells invasiveness; format: functional
[9] = target: Serine/threonine-protein kinase mTOR (Homo sapiens) (UniProt P42345); assay: Ratio of compound activity to metformin activity for inhibition of mTOR phosphorylation in triple-negative human […] cells; format: cell-based
MDA-MB-231 [10] = assay: Antitumor activity against triple-negative human MDA-MB-231 cells xenografted in BALB/c athymic nude mouse assessed as tumor growth inhibition at 50 mg/kg, po qd measured for 35 days relative to vehicle-treated control; format: functional; conditions: MDA-MB-231, 840 h, read-out: TGI; outline: as §2
[11] = target: 5'-AMP-activated protein kinase catalytic subunit alpha-2 (Homo sapiens) (UniProt P54646); assay: Ratio of compound activity to metformin activity for activation of AMPK in triple-negative human […] cells; format: cell-based
Hs-578T [12] = assay: Antiinvasive activity against triple-negative human Hs578T cells at 0.2 mM after 17 hrs by light microscopic analysis relative to control; format: functional
Outline: (§4)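 Transwell invasion with polycarbonate filters. 5 × 10^4 Hs578T cells were placed in the upper chamber with drug, and the lower chamber held serum-free medium with 0.1% BSA plus drug. After 17 h, cells invaded to the filter underside were counted by light microscopy (400×) in 13 fields per filter. Each sample was run in triplicate.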

Hs-578T [13] = assay: Antiinvasive activity against triple-negative human Hs578T cells assessed as downregulation of MMP2 level by immunoblot analysis; format: functional, cell-based
Hs-578T [14] = assay: Antiinvasive activity against triple-negative human Hs578T cells assessed as downregulation of MMP2 level after 24 hrs by gelatin zymogram assay; format: functional, cell-based; outline: as §3
MDA-MB-231 [15] = assay: Antitumor activity against triple-negative human MDA-MB-231 cells xenografted in BALB/c athymic nude mouse assessed as tumor growth inhibition at 25 mg/kg, po qd measured for 35 days relative to vehicle-treated control; format: functional; conditions: MDA-MB-231, 840 h, read-out: TGI; outline: as §2
MDA-MB-231 [16] = assay: Induction of apoptosis in triple-negative human MDA-MB-231 cells assessed as early apoptotic cells at 0.1 mM after 24 hrs by annexin V-FITC/propidium iodide staining-based flow cytometric analysis relative to control; format: functional
Outline: (§5)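 MDA-MB-231 cells treated 24 h at 0.1 or 10 mM were stained with FITC-annexin V and propidium iodide and analyzed by flow cytometry. Quadrants: annexin−/PI− viable; annexin+/PI− early apoptotic; PI+ late apoptotic/necrotic.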

Mus musculus [17] = assay: Toxicity in BALB/c athymic nude mouse xenografted with triple-negative human MDA-MB-231 cells assessed as body weight change at 25 to 100 mg/kg, po qd measured for 35 days relative to vehicle-treated control; format: organism-based; set-up: dose 25-100 mg/kg, route oral; conditions: in vivo, 840 h
Outline: (§6)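 MDA-MB-231 s.c. xenograft in nude mice (n = 6), dosed orally by gavage once daily for 35 days at 25–100 or 500 mg/kg. Body weights were recorded three times weekly and compared with vehicle-treated mice.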

Hs-578T [18] = assay: Ratio of metformin IC50 to compound IC50 for triple-negative human Hs578T cells; format: functional
Outline: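 Hs578T cells were exposed to compounds for 24 h and viability was read by MTT (4 h, formazan dissolved in DMSO, OD 540 nm), in triplicate. The ratio uses IC50 values from this assay.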

MDA-MB-231 [19] = assay: Induction of apoptosis in triple-negative human MDA-MB-231 cells assessed as viable cells at 0.1 mM after 24 hrs by annexin V-FITC/propidium iodide staining-based flow cytometric analysis relative to control; format: functional; conditions: MDA-MB-231, 24 h, read-out: Activity; outline: as §5
MDA-MB-231 [20] = assay: Ratio of compound activity to metformin activity for tumor growth inhibition of triple-negative human MDA-MB-231 cells xenografted in BALB/c athymic nude mouse; format: functional
MDA-MB-231 [21] = assay: Induction of apoptosis in triple-negative human MDA-MB-231 cells assessed as dead cells at 0.1 mM after 24 hrs by annexin V-FITC/propidium iodide staining-based flow cytometric analysis relative to control; format: functional
Outline: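 MDA-MB-231 cells grown in DMEM at 37 °C, 5% CO2, then exposed for 24 h to agent dissolved in DMSO. Cells were stained at 1 × 10^6 cells/ml with FITC-annexin V and/or propidium iodide and analysed by flow cytometry as quadrant dot plots. Lower left is viable, lower right early apoptotic, upper right/left late apoptotic/necrotic (membrane integrity lost).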

[22] = target: 5'-AMP-activated protein kinase catalytic subunit alpha-2 (Homo sapiens) (UniProt P54646); assay: Activation of AMPK in triple-negative human […] cells at 0.2 mM after 24 hrs by immunoblot analysis; format: cell-based; outline: as §1
MDA-MB-231 [23] = assay: Induction of apoptosis in triple-negative human MDA-MB-231 cells assessed as apoptotic cells at 0.1 mM after 24 hrs by annexin V-FITC/propidium iodide staining-based flow cytometric analysis relative to control; format: functional; outline: as §5
MDA-MB-231 [24] = assay: Induction of apoptosis in triple-negative human MDA-MB-231 cells assessed as early apoptotic cells at 10 mM after 24 hrs by annexin V-FITC/propidium iodide staining-based flow cytometric analysis relative to control; format: functional; outline: as §5
Mus musculus [25] = assay: Toxicity in BALB/c athymic nude mouse xenografted with triple-negative human MDA-MB-231 cells assessed as body weight change at 500 mg/kg, po qd measured for 35 days relative to vehicle-treated control; format: organism-based; set-up: dose 500 mg/kg, route oral; conditions: in vivo, 840 h; outline: as §6
MDA-MB-231 [26] = assay: Induction of apoptosis in triple-negative human MDA-MB-231 cells assessed as viable cells at 10 mM after 24 hrs by annexin V-FITC/propidium iodide staining-based flow cytometric analysis relative to control; format: functional; conditions: MDA-MB-231, 24 h, read-out: Activity; outline: as §5
MDA-MB-231 [27] = assay: Induction of apoptosis in triple-negative human MDA-MB-231 cells assessed as dead cells at 10 mM after 24 hrs by annexin V-FITC/propidium iodide staining-based flow cytometric analysis relative to control; format: functional
Outline: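 MDA-MB-231 cells grown in DMEM at 37 °C, 5% CO2, then exposed for 24 h to agent dissolved in distilled water. Cells were stained at 1 × 10^6 cells/ml with FITC-annexin V and/or propidium iodide for flow cytometry and read as quadrant dot plots. Lower left is viable, lower right early apoptotic, upper quadrants late apoptotic/necrotic.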

MDA-MB-231 [28] = assay: Induction of apoptosis in triple-negative human MDA-MB-231 cells assessed as apoptotic cells at 10 mM after 24 hrs by annexin V-FITC/propidium iodide staining-based flow cytometric analysis relative to control; format: functional; outline: as §5
[29] = target: 5'-AMP-activated protein kinase catalytic subunit alpha-2 (Homo sapiens) (UniProt P54646); assay: Activation of AMPK in triple-negative human […] cells at 20 mM after 24 hrs by immunoblot analysis; format: cell-based; outline: as §1
Hs-578T [30] = assay: Antiinvasive activity against triple-negative human Hs578T cells assessed as downregulation of MMP9 level at 5 to 20 mM after 24 hrs by gelatin zymogram assay; format: functional, cell-based; outline: as §3
[31] = target: Serine/threonine-protein kinase mTOR (Homo sapiens) (UniProt P42345); assay: Inhibition of mTOR phosphorylation in triple-negative human […] cells at 20 mM after 24 hrs by immunoblot analysis; format: cell-based; outline: as §1
Hs-578T [32] = assay: Antiinvasive activity against triple-negative human Hs578T cells at 20 mM after 17 hrs by light microscopic analysis; format: functional, cell-based; outline: as §4
Hs-578T [33] = assay: Antiinvasive activity against triple-negative human Hs578T cells at 10 mM after 17 hrs by light microscopic analysis; format: functional, cell-based; outline: as §4

5'-AMP-activated protein kinase catalytic subunit alpha-2 (Homo sapiens), sequence (P54646 whole entry, looked up): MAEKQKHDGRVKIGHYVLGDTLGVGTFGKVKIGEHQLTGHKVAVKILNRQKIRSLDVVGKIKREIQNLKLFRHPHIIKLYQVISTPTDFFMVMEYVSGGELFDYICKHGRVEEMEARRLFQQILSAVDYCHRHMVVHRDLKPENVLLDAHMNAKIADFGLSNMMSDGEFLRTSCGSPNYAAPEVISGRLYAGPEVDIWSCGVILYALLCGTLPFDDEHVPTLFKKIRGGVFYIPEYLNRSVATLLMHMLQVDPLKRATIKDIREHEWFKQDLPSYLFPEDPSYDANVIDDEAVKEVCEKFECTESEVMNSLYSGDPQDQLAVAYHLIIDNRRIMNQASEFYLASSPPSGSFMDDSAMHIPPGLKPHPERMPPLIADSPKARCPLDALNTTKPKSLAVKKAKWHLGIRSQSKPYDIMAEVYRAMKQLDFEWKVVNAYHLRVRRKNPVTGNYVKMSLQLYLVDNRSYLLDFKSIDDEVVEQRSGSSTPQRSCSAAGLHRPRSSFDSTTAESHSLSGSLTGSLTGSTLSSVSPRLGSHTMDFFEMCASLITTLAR

CN(C)C(=N)NC(=N)N.NCCCC(=O)O [listing 1 of 2 here]
Activity (Hs-578T [1]): Dose-dependent effect

CC(C)C[C@H](CN)CC(=O)O.CN(C)C(=N)NC(=N)N [METFORMIN PREGABALIN SALT]
IC50 (MDA-MB-231 [2]): 17.7 mM
IC50 (Hs-578T [3]): 7.2 mM
inhibition at 5000 µM (Hs-578T [4]): 64.6%

N=C(N)NC(=N)NCCc1ccccc1 [PHENFORMIN ACETIC ACID SALT]
IC50 (MDA-MB-231 [2]): 1.68 mM
IC50 (Hs-578T [3]): 0.9 mM

CN(C)C(=N)NC(=N)N.NCC1(CC(=O)O)CCCCC1 [METFORMIN GABAPENTIN SALT]
IC50 (MDA-MB-231 [2]): 16.1 mM
IC50 (Hs-578T [3]): 4 mM
inhibition at 5000 µM (Hs-578T [4]): 73.6%

CCCc1ccccc1Nc1nc(N)nc(N(C)C)n1.Cl
inhibition [5]: Active
inhibition in vivo at 100 mg/kg (MDA-MB-231 [6]): 27.9%
IC50 (MDA-MB-231 [2]): 0.28 mM
Activity (Hs-578T [7]): inactive
Ratio (Hs-578T [8]): 100
Ratio [9]: 100
inhibition in vivo at 50 mg/kg (MDA-MB-231 [10]): 17.4%
Ratio [11]: 100
inhibition at 200 µM (Hs-578T [12]): 36.6%
Activity (Hs-578T [13]): Dose-dependent effect
Activity (Hs-578T [14]): Dose-dependent effect
inhibition in vivo at 25 mg/kg (MDA-MB-231 [15]): 6.2%
Activity (MDA-MB-231 [16]): 3.1%
Activity (Mus musculus [17]): Non-toxic
Ratio IC50 (Hs-578T [18]): 100
viability at 100 µM (MDA-MB-231 [19]): 78.4%
Ratio (MDA-MB-231 [20]): 5
IC50 (Hs-578T [3]): 0.28 mM
Activity (MDA-MB-231 [21]): 1.6%
Activity [22]: Active
Activity (MDA-MB-231 [23]): 17%

CN(C)C(=N)NC(=N)N.NCCCC(=O)O [listing 2 of 2 here]
IC50 (MDA-MB-231 [2]): 41.5 mM
IC50 (Hs-578T [3]): 9.1 mM
inhibition at 5000 µM (Hs-578T [4]): 43.6%

CN(C)C(=N)NC(=N)N.Cl [METFORMIN HYDROCHLORIDE]
IC50 (MDA-MB-231 [2]): 58.4 mM
Activity (MDA-MB-231 [24]): 1.8%
Activity (Mus musculus [25]): Non-toxic
viability at 10000 µM (MDA-MB-231 [26]): 82.4%
Activity (MDA-MB-231 [27]): 0.5%
Activity (MDA-MB-231 [28]): 15.3%
IC50 (Hs-578T [3]): 26.8 mM

CN(C)C(=N)NC(=N)N
Activity [29]: Active
Activity (Hs-578T [13]): Dose-dependent effect
Activity (Hs-578T [14]): Dose-dependent effect
Activity (Hs-578T [30]): inactive
inhibition [31]: Active
inhibition (Hs-578T [32]): Active
inhibition (Hs-578T [33]): inactive

From ChEMBL document CHEMBL2346552, “A novel metformin derivative, HL010183, inhibits proliferation and invasion of triple-negative breast cancer cells” (Bioorg Med Chem, 2013)
